This note sets out measurements from ChEMBL document CHEMBL4041465, “Synthesis, characterization and molecular docking studies of substituted 4-coumarinylpyrano[2,3-c]pyrazole derivatives as potent antibacterial and anti-inflammatory agents” (2017).

In assay [1] the test system is Staphylococcus aureus. The assay can be described thus: Antibacterial activity against Staphylococcus aureus MTCC 12598 after 24 hrs by broth microdilution method. In kind it is functional. Particulars: MTCC 12598, 24 h. The essentials:
(§1)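 Broth tube dilution MIC in Brain Heart Infusion broth, triplicate per strain. Strains were subcultured at 35 °C for 48 h, then log-phase inoculum was grown from 3–5 colonies at 35 °C for 2–6 h and adjusted to 0.5 McFarland. […] serial dilutions were made over 10 tubes, with a media-plus-culture tube as negative control. Incubation was 24 h at 37 °C, and growth was read as turbidity.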
For orientation: Dilution methods test growth across graded concentrations, often in twofold steps.

Assay [2] has as its system Enterococcus faecalis. The assay can be described thus: Antibacterial activity against Enterococcus faecalis MTCC 35550 after 24 hrs by broth microdilution method. Format: functional. Particulars: MTCC 35550, 24 h. A digest of the protocol:
as §1

Assay [3] deals with Escherichia coli. In words: Antibacterial activity against Escherichia coli MTCC 443 after 24 hrs by broth microdilution method. Format: functional. Particulars: MTCC 443, 24 h. The essentials: as §1
Assay [4] has as its system Pseudomonas aeruginosa. In words: Antibacterial activity against Pseudomonas aeruginosa MTCC 25668 after 24 hrs by broth microdilution method. Format: functional. Particulars: MTCC 25668, 24 h. The essentials: as §1
A short description of assay [5]: In vitro anti-inflammatory activity using hen egg assessed as inhibition of heat-induced egg albumin denaturation at 31.25 ug/ml incubated at 37 +/- 2 degC for 15 mins followed by incubation at 70 degC for 5 mins by UV spectrophotometric method relative to control. In kind it is functional. A digest of the protocol:
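The 5 mL mix held 0.2 mL fresh hen egg albumin, 2.8 mL PBS pH 6.4 and 2 mL test solution, with water in place of test solution as control. It was held 15 min at 37±2 °C, heated 5 min at 70 °C and cooled, then absorbance was read at 660 nm against a vehicle blank. % inhibition = 100×(Abs control − Abs sample)/Abs control.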

Assay [6] can be described thus: Potency index, ratio of compound effect to aceclofenac effect for in vitro anti-inflammatory activity using hen egg assessed as inhibition of heat-induced egg albumin denaturation.

≈ marks a conversion by molar mass, not a printed value.

One may read the MIC as the smallest concentration in the dilution series that meets the test's criterion for growth inhibition. Higher therefore signals weaker potency. The term inhibition denotes the drop in the measured response relative to a control, in per cent. Consider `Cc1n[nH]c2c1C(c1cc(=O)oc3ccc(Cl)cc13)CC(=O)O2` (stereo unspecified), for which the MIC in assay [1] is 6.25 µg/mL (≈ 18.9 µM); in assay [2], 12.5 µg/mL (≈ 37.8 µM); in assay [3] it was 6.25 µg/mL (≈ 18.9 µM); in assay [4], 12.5 µg/mL (≈ 37.8 µM). For the same compound, in assay [5], the inhibition stood at 3.27%.
For the compound `COc1ccc2oc(=O)cc(C3C(C#N)=C(N)Oc4[nH]nc(C)c43)c2c1` (stereo unspecified), the MIC was determined as 3.12 µg/mL (≈ 8.92 µM) in assay [1], 12.5 µg/mL (≈ 35.7 µM) in assay [2], 6.25 µg/mL (≈ 17.8 µM) in assay [3] and 1.56 µg/mL (≈ 4.45 µM) in assay [4]. The inhibition in assay [5] is 19.1%.
Turning to `CCOC(=O)C1=C(N)Oc2[nH]nc(C)c2C1c1cc(=O)oc2cc(C)ccc12` (stereo unspecified), the MIC in assay [1] is 3.12 µg/mL (≈ 8.19 µM); in assay [2], 25 µg/mL (≈ 65.6 µM); in assay [3] it was 3.12 µg/mL (≈ 8.19 µM); in assay [4] it was 12.5 µg/mL (≈ 32.8 µM). Besides, the inhibition in assay [5] is 28.7%.
In the case of `Cc1ccc2oc(=O)cc(C3CC(=O)Oc4[nH]nc(C)c43)c2c1` (stereo unspecified), the MIC in assay [1] turned out to be 6.25 µg/mL (≈ 20.1 µM); in assay [2] it was 12.5 µg/mL (≈ 40.3 µM); in assay [3], 3.12 µg/mL (≈ 10.1 µM); in assay [4], 12.5 µg/mL (≈ 40.3 µM). Besides, the inhibition in assay [5] is 16%.
On to `CCOC(=O)C1=C(N)Oc2[nH]nc(C)c2C1c1cc(=O)oc2ccc(OC)cc12` (stereo unspecified), for which the MIC in assay [1] turned out to be 1.56 µg/mL (≈ 3.93 µM); in assay [2] it was 3.12 µg/mL (≈ 7.86 µM); in assay [3] it was 6.25 µg/mL (≈ 15.7 µM); in assay [4] it was 6.25 µg/mL (≈ 15.7 µM). Moreover, the inhibition in assay [5] came out at 51.4%. Besides, in assay [6], the Ratio was found to be 10.
On to `O=C(O)COC(=O)Cc1ccccc1Nc1c(Cl)cccc1Cl`, for which, in assay [5], the inhibition is 5.5%.
For `CCOC(=O)C1=C(N)Oc2[nH]nc(C)c2C1c1cc(=O)oc2ccc(Cl)cc12` (stereo unspecified), the MIC in assay [1] stood at 3.12 µg/mL (≈ 7.78 µM); in assay [2], 6.25 µg/mL (≈ 15.6 µM); in assay [3], 6.25 µg/mL (≈ 15.6 µM); in assay [4], 50 µg/mL (≈ 124 µM). In assay [5], the inhibition came out at 39.1%.
With `Cc1n[nH]c(O)c1C(CC(=O)O)c1cc(=O)oc2ccc(Cl)cc12` (stereo unspecified), the MIC was found to be 1.56 µg/mL (≈ 4.47 µM) in assay [1], 6.25 µg/mL (≈ 17.9 µM) in assay [2], 25 µg/mL (≈ 71.7 µM) in assay [3] and 50 µg/mL (≈ 143 µM) in assay [4]. In addition, in assay [5], the inhibition worked out at 42.6%. The Ratio in assay [6] is 10.
With `Cc1n[nH]c(O)c1C(CC(=O)O)c1cc(=O)oc2c1ccc1ccccc12` (stereo unspecified), the MIC was 6.25 µg/mL (≈ 17.2 µM) in assay [1], 12.5 µg/mL (≈ 34.3 µM) in assay [2], 6.25 µg/mL (≈ 17.2 µM) in assay [3] and 12.5 µg/mL (≈ 34.3 µM) in assay [4]. Besides, the inhibition in assay [5] was determined as 39.8%.
As to `Cc1ccc2c(C3C(C#N)=C(N)Oc4[nH]nc(C)c43)cc(=O)oc2c1` (stereo unspecified), the MIC stood at 6.25 µg/mL (≈ 18.7 µM) in assay [1], 12.5 µg/mL (≈ 37.4 µM) in assay [2], 0.78 µg/mL (≈ 2.33 µM) in assay [3] and 3.12 µg/mL (≈ 9.35 µM) in assay [4]. For the same compound, the inhibition in assay [5] was 7.6%.
The corresponding values for `Cc1n[nH]c2c1C(c1cc(=O)oc3c1ccc1ccccc13)CC(=O)O2` (stereo unspecified) are 12.5 µg/mL (≈ 36.1 µM), 12.5 µg/mL (≈ 36.1 µM), 12.5 µg/mL (≈ 36.1 µM), 6.25 µg/mL (≈ 18 µM) and 1.89%.
Regarding `Cc1n[nH]c2c1C(c1cc(=O)oc3ccc(Cl)cc13)C(C#N)=C(N)O2` (stereo unspecified), the MIC was determined as 3.12 µg/mL (≈ 8.81 µM) in assay [1], 6.25 µg/mL (≈ 17.6 µM) in assay [2], 3.12 µg/mL (≈ 8.81 µM) in assay [3] and 12.5 µg/mL (≈ 35.2 µM) in assay [4]. Moreover, the inhibition in assay [5] was 28%.
For the compound `COc1ccc2oc(=O)cc(C3CC(=O)Oc4[nH]nc(C)c43)c2c1` (stereo unspecified), the MIC in assay [1] came out at 3.12 µg/mL (≈ 9.58 µM); in assay [2] it was 6.25 µg/mL (≈ 19.2 µM); in assay [3], 6.25 µg/mL (≈ 19.2 µM); in assay [4], 6.25 µg/mL (≈ 19.2 µM). Besides, the inhibition in assay [5] came out at 29.3%.
On to `CCOC(=O)C1=C(N)Oc2[nH]nc(C)c2C1c1cc(=O)oc2ccc(C)cc12` (stereo unspecified), for which the MIC in assay [1] was 3.12 µg/mL (≈ 8.19 µM); in assay [2], 6.25 µg/mL (≈ 16.4 µM); in assay [3], 12.5 µg/mL (≈ 32.8 µM); in assay [4] it was 6.25 µg/mL (≈ 16.4 µM). Also, the inhibition in assay [5] was 24.8%.
For `Cc1ccc2oc(=O)cc(C3C(C#N)=C(N)Oc4[nH]nc(C)c43)c2c1` (stereo unspecified), the MIC was determined as 6.25 µg/mL (≈ 18.7 µM) in assay [1], 12.5 µg/mL (≈ 37.4 µM) in assay [2], 12.5 µg/mL (≈ 37.4 µM) in assay [3] and 12.5 µg/mL (≈ 37.4 µM) in assay [4]. Also, the inhibition in assay [5] was 10.3%.
Take `Cc1ccc2c(C(CC(=O)O)c3c(C)n[nH]c3O)cc(=O)oc2c1` (stereo unspecified): the MIC in assay [1] came out at 3.12 µg/mL (≈ 9.52 µM); in assay [2] it was 6.25 µg/mL (≈ 19 µM); in assay [3], 6.25 µg/mL (≈ 19 µM); in assay [4], 12.5 µg/mL (≈ 38.1 µM). Besides, in assay [5], the inhibition turned out to be 40.6%.
As for `Cc1ccc2c(C3CC(=O)Oc4[nH]nc(C)c43)cc(=O)oc2c1` (stereo unspecified), the MIC in assay [1] was determined as 6.25 µg/mL (≈ 20.1 µM); in assay [2], 6.25 µg/mL (≈ 20.1 µM); in assay [3] it was 12.5 µg/mL (≈ 40.3 µM); in assay [4], 6.25 µg/mL (≈ 20.1 µM). Also, the inhibition in assay [5] turned out to be 15.8%.
For `CCOC(=O)C1=C(N)Oc2[nH]nc(C)c2C1c1cc(=O)oc2c1ccc1ccccc12` (stereo unspecified), the MIC in assay [1] was determined as 3.12 µg/mL (≈ 7.49 µM); in assay [2], 12.5 µg/mL (≈ 29.9 µM); in assay [3], 6.25 µg/mL (≈ 15 µM); in assay [4], 6.25 µg/mL (≈ 15 µM). Further, the inhibition in assay [5] was 37.6%.
For the compound `O=C(O)c1cn(C2CC2)c2cc(N3CCNCC3)c(F)cc2c1=O` [CIPROFLOXACIN], the results for the MIC in assay [2] and in assay [3] were 6.25 µg/mL (≈ 18.9 µM) and 3.12 µg/mL (≈ 9.43 µM), respectively.
With `Cc1n[nH]c2c1C(c1cc(=O)oc3c1ccc1ccccc13)C(C#N)=C(N)O2` (stereo unspecified), the MIC in assay [1] turned out to be 6.25 µg/mL (≈ 16.9 µM); in assay [2] it was 12.5 µg/mL (≈ 33.8 µM); in assay [3] it was 25 µg/mL (≈ 67.5 µM); in assay [4] it was 25 µg/mL (≈ 67.5 µM). Further, in assay [5], the inhibition came out at 14.4%.
With `Cc1ccc2oc(=O)cc(C(CC(=O)O)c3c(C)n[nH]c3O)c2c1` (stereo unspecified), the MIC in assay [1] was determined as 3.12 µg/mL (≈ 9.52 µM); in assay [2] it was 6.25 µg/mL (≈ 19 µM); in assay [3], 12.5 µg/mL (≈ 38.1 µM); in assay [4], 25 µg/mL (≈ 76.1 µM). Further, in assay [5], the inhibition worked out at 37.4%.
For `COc1ccc2oc(=O)cc(C(CC(=O)O)c3c(C)n[nH]c3O)c2c1` (stereo unspecified), the MIC in assay [1] was 0.78 µg/mL (≈ 2.27 µM); in assay [2], 1.56 µg/mL (≈ 4.53 µM); in assay [3], 3.12 µg/mL (≈ 9.08 µM); in assay [4] it was 6.25 µg/mL (≈ 18.2 µM). Besides, in assay [5], the inhibition turned out to be 63.1%. In assay [6], the Ratio is 10.
